The nature of data set [1]: Half life in human. Type of data set: ADME, organism-based. The settings on record: in vivo.
Data set [2] relates to Influenza A virus. In words: Antimicrobial activity against Influenza A virus (A/Puerto Rico/8/34(H1N1)) infected in BALB/c mouse assessed as reduction in viral titer in lung at 0.17 mg/kg, itn administered 11 hrs post infection measured after 35 hrs post infection. Type of data set: functional, organism-based. Also on record: dose 0.17 mg/kg. The note with it: A/Puerto Rico/8/1934(H1N1). The gist of the method:
(§1)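 BALB/c mice infected intranasally with A/PR/8/34 at 30 PFU. Intranasal dosing at 0.5 μmol/kg began at 11 hpi, either repeated twice daily or given once followed by twice-daily saline. Lungs (n = 3) were taken at 35, 59 and 83 hpi and homogenized. Titers were measured by MDCK plaque assay as log10 PFU/lungs. Two-way ANOVA and Dunnett test were applied.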

Data set [3] relates to Influenza A virus. In words: Antimicrobial activity against Influenza A virus (A/Puerto Rico/8/34(H1N1)) infected in BALB/c mouse assessed as increase in mouse survival at 3.3 mg/kg, itn administered for 7 days before infection. Type of data set: functional, organism-based. Set-up: dose 3.3 mg/kg. The note with it: A/Puerto Rico/8/1934(H1N1).
For data set [4], the system named is Influenza A virus. In words: Antimicrobial activity against Influenza A virus (A/Puerto Rico/8/34(H1N1)) infected in BALB/c mouse assessed as increase in mouse survival at 1.6 mg/kg, itn administered for 7 days before infection. Type of data set: functional, organism-based. Set-up: dose 1.6 mg/kg. The settings on record: A/Puerto Rico/8/1934(H1N1).
The test system of data set [5] is Influenza A virus. In words: Antimicrobial activity against Influenza A virus (A/Puerto Rico/8/34(H1N1)) infected in BALB/c mouse assessed as increase in mouse survival at 14 mg/kg, itn administered for 7 days before infection. Type of data set: functional, organism-based. Set-up: dose 14 mg/kg. The note with it: A/Puerto Rico/8/1934(H1N1).
For data set [6], the system named is Influenza A virus. In words: Antimicrobial activity against Influenza A virus (A/Puerto Rico/8/34(H1N1)) infected in BALB/c mouse assessed as increase in mouse survival at 1.7 mg/kg, itn administered for 7 days before infection. Type of data set: functional, organism-based. Also on record: dose 1.7 mg/kg. The note with it: A/Puerto Rico/8/1934(H1N1). The procedure, abridged: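 Single intranasal dose in saline (50 μl) given to anesthetized female BALB/c mice 7 days before intranasal infection with A/PR/8/34 at 500 PFU, n = 12. Survival was checked daily to day 20. Groups were compared with saline controls by Kaplan-Meier and log-rank test, with Bonferroni adjustment where needed.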

Data set [7] has as its system Influenza B virus. In words: Antimicrobial activity against Influenza B virus (B/Malaysia/2506/2004) infected itn dosed Mustela putorius furo assessed as nasal viral titer treated after 4 hrs post infection measured after 1 day. Type of data set: functional, organism-based. The gist of the method:
(§2)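 Ferrets (600–800 g), seronegative by hemagglutination inhibition, anaesthetized with ketamine/xylazine and infected with B/Malaysia/2506/2004, 1,000 PFU/100 μl. From 4 hpi they received either a single intranasal dose (saline, 0.05 or 0.5 μmol/kg) or 25 mg/kg oral twice daily. Nasal wash titers measured by MDCK plaque assay on days 1, 2 and 3, log10 PFU/ml (n = 5). Undetectable samples entered at the lower limit of detection.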

Data set [8] deals with Influenza B virus. In words: Antimicrobial activity against Influenza B virus (B/Hong Kong/05/1972) infected in BALB/c mouse assessed as increase in mouse survival at 9.6 mg/kg, itn administered for 7 days before infection. Type of data set: functional, organism-based. Set-up: dose 9.6 mg/kg.
For data set [9], the system named is Influenza A virus. As to the kind of experiment: Antimicrobial activity against Influenza A virus (A/Puerto Rico/8/34(H1N1)) infected in BALB/c mouse assessed as reduction in viral titer in lung at 0.17 mg/kg, itn administered 11 hrs post infection measured after 59 hrs post infection. Type of data set: functional, organism-based. Also on record: dose 0.17 mg/kg. The note with it: A/Puerto Rico/8/1934(H1N1). The gist of the method: as §1

The test system of data set [10] is Influenza A virus. As to the kind of experiment: Antimicrobial activity against Influenza A virus (A/Puerto Rico/8/34(H1N1)) infected in BALB/c mouse assessed as increase in mouse survival at 7 mg/kg, itn administered for 7 days before infection. Type of data set: functional, organism-based. Set-up: dose 7 mg/kg. The settings on record: A/Puerto Rico/8/1934(H1N1).

The test system of data set [11] is Influenza A virus. As to the kind of experiment: Antimicrobial activity against Influenza A virus (A/Puerto Rico/8/34(H1N1)) infected in BALB/c mouse assessed as increase in mouse survival at 4.7 mg/kg, itn administered for 7 days before infection. Type of data set: functional, organism-based. Set-up: dose 4.7 mg/kg. The note with it: A/Puerto Rico/8/1934(H1N1).

Data set [12] concerns Influenza A virus. In words: Antimicrobial activity against Influenza A virus (A/Puerto Rico/8/34(H1N1)) infected in BALB/c mouse assessed as reduction in viral titer in lung at 0.17 mg/kg, itn administered 11 hrs post infection measured after 83 hrs post infection. Type of data set: functional, organism-based. Also on record: dose 0.17 mg/kg. The note with it: A/Puerto Rico/8/1934(H1N1). The procedure, abridged: as §1

For data set [13], the system named is Influenza B virus. As to the kind of experiment: Antimicrobial activity against Influenza B virus (B/Hong Kong/05/1972) infected in BALB/c mouse assessed as increase in mouse survival at 1.1 mg/kg, itn administered for 7 days before infection measured at day 20. Type of data set: functional.
Data set [14] has as its system Influenza B virus. As to the kind of experiment: Antimicrobial activity against Influenza B virus (B/Malaysia/2506/2004) infected itn dosed Mustela putorius furo assessed as nasal viral titer treated after 4 hrs post infection measured after 3 days. Type of data set: functional, organism-based. The procedure, abridged: as §2
The test system of data set [15] is Influenza B virus. In words: Antimicrobial activity against Influenza B virus (B/Hong Kong/05/1972) infected in BALB/c mouse assessed as increase in mouse survival at 3.3 mg/kg, itn administered for 7 days before infection. Type of data set: functional, organism-based. Set-up: dose 3.3 mg/kg.
Data set [16] relates to Influenza B virus. In words: Antimicrobial activity against Influenza B virus (B/Malaysia/2506/2004) infected itn dosed Mustela putorius furo assessed as nasal viral titer treated after 4 hrs post infection measured after 2 days. Type of data set: functional, organism-based. The procedure, abridged:
as §2

Data set [17] deals with Influenza A virus. In words: Antimicrobial activity against Influenza A virus (A/Puerto Rico/8/34(H1N1)) infected in BALB/c mouse assessed as reduction in viral titer in lung at 14 mg/kg, itn administered for 7 days before infection. Type of data set: functional, organism-based. Set-up: dose 14 mg/kg. The note with it: A/Puerto Rico/8/1934(H1N1). The gist of the method:
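Female BALB/c mice (5–6 wk) given one intranasal dose in saline (50 μl) 7 days before intranasal infection with A/PR/8/34, 500 PFU. Lungs (three mice per time point) excised on days 1, 2, 3 and 4 and homogenized in PBS-BSA/PS. Titer determined by MDCK plaque assay, read as log10 PFU/lungs, mean ± SD (n = 3). AUC expressed as percent of saline control.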

Data set [18] deals with Influenza B virus. As to the kind of experiment: Antimicrobial activity against Influenza B virus (B/Hong Kong/05/1972) infected in BALB/c mouse assessed as increase in mouse survival at 1.1 mg/kg, itn administered for 7 days before infection. Type of data set: functional, organism-based. Also on record: dose 1.1 mg/kg.

Activity calls are given as the source filed them. No cut-off for these calls is given here.

In the case of `CC(=O)N[C@H]1[C@H]([C@H](O)[C@H](O)CO)OC(C(=O)O)=C[C@@H]1N=C(N)N` [ZANAMIVIR], in [1], the half-life (in general, the time in which the quantity being followed falls by half) is 2.8 h.
With `CC(=O)N[C@H]1[C@H]([C@H](O)[C@H](O)CO)OC(C(=O)O)=C[C@@H]1NC(=N)N` [ZANAMIVIR], the outcome in data set [2], in data set [3], in data set [4], in [5], in data set [6] and in data set [8] was Active. The result in data set [9], in [10], in data set [11], in data set [12], in data set [15] and in [17] was Active. Moreover, in data set [18], the result was Active. Besides, the Activity result was “Dose-dependent effect” in [7], 36% in [13], “Dose-dependent effect” in data set [14] and “Dose-dependent effect” in [16].

The values are drawn from ChEMBL document CHEMBL1255395, “Laninamivir prodrug CS-8958, a long-acting neuraminidase inhibitor, shows superior anti-influenza virus activity after a single administration” (Antimicrob Agents Chemother, 2010).
